# This is a sample that favours compounds with a hit; in the whole collection about 2.9% have one here.
# MEKK2wt PB1 HTS = raises or lowers MEK5 binding to wildtype human MEKK2 PB1 domain | AID 1531 | Q9Y2U5 | binding response (% of control), % at 10 µM | 1.1% of 290,000 active | bead flow cytometry, Alexa488-MEK5 binding to MEKK2 WT; actives lie on both sides; in the data active = binding response below about 67% or above about 130%; inconclusive = no clear call, values can overlap the other calls; inactive = in between
# MEKK2 mut-MEK5 = signal of MEK5 binding to mutant human MEKK2 PB1 domain; bead flow cytometry, Alexa488-MEK5 binding to MEKK2 mutant; 0.35% of 290,000 active; percent response, % at 10 µM; AID 1530; in the data active = percent response above about 24%, passing the limit was not always enough
# Apaf-1 inh = blocks human Apaf-1 apoptosome activity. O14727. AID 489030. 0.71% of 330,000 active. reconstituted apoptosome caspase-3 activity, DEVD-Rh110 fluorescence. inhibition, % at 20 µM; active = inhibition of at least 40% at 20 µM;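 note: plate controls were DMSO wells for no effect and DEVD-CHO caspase inhibitor wells for full effect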
#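 Material: biochemical Apaf-1 apoptosome reconstitution. Medium: Hepes buffer, pH 7.5. Also added: cytochrome c activation, bis-DEVD rhodamine 110 substrate. Timing: 30 min compound preincubation, 50 min activation, room temperature. Measured by: rhodamine 110 fluorescence at Ex 480/Em 540 nm.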
# MEKK3 PB1 HTS = modulators (inhibitors or enhancers) of MEK5 binding to human MEKK3 PB1 domain. AID 1529. bead-based flow cytometry, Alexa488-MEK5 binding to MEKK3; actives lie on both sides; 0 = blocked by unlabeled MEK5, 100 = vehicle. Q99759. binding response (% of control), % at 10 µM. 1.4% of 290,000 active;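 active = binding response more than 3 SD above or below the average of its plate-row segment, actives on both sides; inconclusive = wells at one plate position flagged as instrument error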;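 note: Alexa488 bead fluorescence after subtracting the streptavidin-only scavenger bead signal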
# UBC13 inh = inhibitors of human UBC13 polyubiquitin chain formation | 0.47% of 330,000 active | inhibition, % at 20 µM | TR-FRET | P61088; in the data active = inhibition above about 45%, passing the limit was not always enough; inconclusive = no clear call, values can overlap the other calls
# MEKK2wt confirm = raises or lowers MEK5 binding to wildtype human MEKK2, retest. shares compounds with MEKK3 PB1 HTS. bead flow cytometry, Alexa488-MEK5 binding to MEKK2 WT; actives lie on both sides. binding response (% of control), % at 10 µM. 2.4% of 5,900 active; in the data active = binding response below about 16% or above about 210%; inactive = in between
# MEKK2mut-MEK5 = signal of MEK5 binding to mutant human MEKK2, retest | shares compounds with MEKK3 PB1 HTS | bead flow cytometry, Alexa488-MEK5 binding to MEKK2 mutant | percent response, % at 10 µM | 2% of 5,900 active; in the data active = percent response mostly above about 71%, no sharp cut-off; inactive = mostly below about 38%;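 note: higher means compound restores mutant binding toward wildtype level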
# MEKK3 confirm = confirmation of inhibitors of MEK5 binding to human MEKK3 | shares compounds with MEKK3 PB1 HTS | bead flow cytometry, Alexa488-MEK5 binding to MEKK3; active compounds read low | binding response (% of control), % at 10 µM | 1.8% of 5,900 active | AID 1894;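 active = binding response below 72% of control, or above a set upper limit, though filed actives all read lower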;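 note: 100% = DMSO only wells and 0% = binding blocked by excess unlabeled MEK5; lower values mean stronger disruption of MEK5 binding to MEKK3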
# Starred values were filed as active, the others as inactive; u = inconclusive; x = no result shown; [ ] = another dose, or the depositor's remark.
SMILES,MEKK2wt PB1 HTS,MEKK2 mut-MEK5,Apaf-1 inh,MEKK3 PB1 HTS,UBC13 inh,MEKK2wt confirm,MEKK2mut-MEK5,MEKK3 confirm
CCOC(=O)Cc1csc(NS(=O)(=O)c2ccc([N+](=O)[O-])cc2)n1,96.0,2.0,7.1,100.0,-10.3,x,x,x
Cn1nnnc1SCC(=O)Nc1ccccc1Cc1ccccc1,3.0*[inhibitor],-24.0,2.6,3.0*[inhibitor],-3.2,100.0,-2.0,102.0
CC1CN(c2ccc([N+](=O)[O-])c(NCCOc3ccccc3)c2)CC(C)N1 (stereo not given),170.0*,18.0,21.7,109.0,-22.9,140.0,22.0,107.0
O=C(Nc1cccc(S(=O)(=O)N2CCCC2)c1)c1ccc2c(c1)OCO2,107.0,10.0,6.0,108.0,-6.5,x,x,x
COc1cc(/C=C2/SC(=S)N(CC(=O)Nc3nc4ccccc4s3)C2=O)cc(OC)c1OC,71.0*[inhibitor],-16.0,-6.7,89.0,-26.6,80.0,-9.0,99.0
CC1=CC(C)(C)N(C(=O)Nc2ccccc2)c2ccccc21,48.0,-15.0,-1.4,43.0*[inhibitor],-8.6,97.0,3.0,95.0
CC(C)(C)NCc1cc(Cl)ccc1OCc1ccccc1F,70.0,-22.0,9.0,75.0*[inhibitor],-20.2,101.0,0.0,99.0
Cc1cccc(NC(=S)N(C)C)c1C,87.0,-21.0,-25.9,85.0,-1.4,x,x,x
CCN(CC)c1ccc(/C=N/NS(=O)(=O)c2ccc(CNC(C)=O)cc2)cc1,109.0,0.0,-5.6,145.0*,-8.5,98.0,-4.0,100.0
FC(F)Oc1ccc(NC(=S)NCc2ccccc2)cc1,95.0,0.0,2.0,108.0,-7.8,x,x,x
CCOCCCN1CN(Cc2ccccc2)CNC1=S,104.0,0.0,3.7,128.0*,1.1,106.0,4.0,100.0
Cc1ccc(C)c(S(=O)(=O)NCc2ccncc2)c1,128.0,11.0,3.5,137.0*,-2.0,89.0,-9.0,97.0
CCN1CCN(CCNC(=O)c2ccc(/C=C3/Sc4ccccc4N(Cc4cccc(Cl)c4)C3=O)cc2)CC1,280.0*,120.0*,28.2,111.0,23.4,234.0*,100.0*,116.0
O=C(NCc1ccco1)c1ccc(Cn2c(=O)c3ccccc3n(Cc3ccc(Cl)cc3)c2=O)cc1,122.0,8.0,21.4,133.0*,-11.9,108.0,3.0,105.0
Cc1cc(NC(=O)COC(=O)COc2ccc3c(c2)CCC3)no1,131.0,11.0,2.2,132.0*,5.4,105.0,2.0,104.0
CN(C)S(=O)(=O)c1ccc(Cl)c(NC(=O)CSc2nc3ccccc3c(=O)n2CCCN2CCOCC2)c1,103.0,-1.0,1.6,98.0,0.8,x,x,x
CCNC(=S)Nc1ccc(Cl)c(C(F)(F)F)c1,99.0,-1.0,-2.4,102.0,-1.8,x,x,x
Cc1cccc(NC(=S)N2CCOCC2)c1C,110.0,4.0,10.6,103.0,8.6,x,x,x
O=C(NC(=S)NCCC1=CCCCC1)c1cncc(Br)c1,106.0,0.0,14.1,152.0*,4.7,99.0,1.0,104.0
COc1ccc(NS(=O)(=O)c2ccc(NC(=S)NC(=O)c3cccc(F)c3)cc2)nn1,92.0,-1.0,-5.1,75.0*[inhibitor],-13.8,104.0,3.0,104.0
O=C(Nc1ccc(S(=O)(=O)N2CCCCC2)cc1)c1ccc(CN2CCOCC2)cc1,89.0,5.0,3.2,74.0*[inhibitor],-5.4,104.0,2.0,107.0
CC(/C=N/Nc1ncc(C)c(=O)[nH]1)=C\c1ccccc1,123.0,5.0,0.0,140.0*,-30.7,98.0,-3.0,102.0
COc1ccc(C)c(NC(=O)NCCc2cnc[nH]2)c1,110.0,5.0,-5.0,107.0,-4.8,x,x,x
Oc1ccc(Nc2nc(NCC3CCCO3)c3ccccc3n2)cc1 (stereo not given),128.0,15.0,15.7,100.0,45.0,x,x,x
CCCCCCN1CC(=O)N2Cc3[nH]c4ccccc4c3C[C@H]2C1=O,103.0,7.0,10.8,106.0,9.2,x,x,x
SMILES,MEKK2wt PB1 HTS,MEKK2 mut-MEK5,Apaf-1 inh,MEKK3 PB1 HTS,UBC13 inh,MEKK2wt confirm,MEKK2mut-MEK5,MEKK3 confirm
COc1ccccc1N1CCN(S(=O)(=O)c2ccc(Cl)s2)CC1,-4.0*[inhibitor],-39.0,-13.1,0.0*[inhibitor],4.6,25.0,-21.0,56.0*
Cc1cc2oc3ccc(NCCCN4CCOCC4)cc3c(=O)c2cc1C,144.0*,14.0,26.4,116.0,4.6,136.0,20.0,111.0
COc1ccc(-c2sc3cc4c(cc3c2-c2ccc(OCCN3CCOCC3)cc2)OCO4)cc1,x,x,13.6,x,u,x,x,x
Cc1nn(CC2CC2)c(=O)n1-c1ccc(Oc2ccccc2)cc1,103.0,1.0,9.5,100.0,-5.6,x,x,x
CCOc1ccccc1-n1c(COc2ccccc2)nnc1SCC(N)=O,95.0,0.0,-7.4,91.0,3.9,x,x,x
COc1cc2c(cc1OC)CN(C(=O)c1ccco1)CC2,125.0,2.0,6.0,143.0*,4.4,97.0,-5.0,101.0
Cc1csc(NC(=O)CCn2c(=O)sc3ccccc32)n1,81.0,-7.0,5.0,70.0*[inhibitor],11.6,100.0,2.0,102.0
Nc1cc(N)nc(SCC(=O)NC2CCCCCCC2)n1,x,x,3.6,x,1.0,x,x,x
COc1ccc(/C=C(\NC(=O)c2ccc(C)cc2)C(=O)Nc2c(C)n(C)n(-c3ccccc3)c2=O)cc1,87.0,-3.0,-9.2,94.0,-1.0,x,x,x
CC(C)N1CCC(N2CCN(CC#Cc3ccccc3)CC2CCO)CC1 (stereo not given),112.0,10.0,-5.0,103.0,-0.1,x,x,x
Cc1ccc(CNC(=O)CSc2nc3ccsc3c(=O)n2Cc2ccccn2)cc1,100.0,-6.0,-4.9,103.0,14.1,x,x,x
Cc1nc2c(cc1C(=O)N/N=C/c1ccc([N+](=O)[O-])cc1)c(=O)n(C)c(=O)n2C,108.0,1.0,-2.3,135.0*,-2.2,105.0,12.0,111.0
COc1cc2cc(CCCOC(=O)c3ccc(C#N)cc3)oc(=O)c2cc1OC,x,x,-1.8,x,8.9,x,x,x
O=C(Nc1cccc(S(=O)(=O)N2CCCCCC2)c1)c1ccc2c(c1)OCO2,105.0,-1.0,5.8,140.0*,-9.0,101.0,-3.0,106.0
O=C(CN1C(=O)NC2(CCCc3ccccc32)C1=O)NCc1cccs1 (stereo not given),x,x,1.6,x,-1.2,x,x,x
O=C(Nc1ccc(OCC(=O)N2CCC(Cc3ccccc3)CC2)cc1)c1ccco1,74.0,-6.0,1.9,67.0*[inhibitor],-2.5,100.0,-3.0,101.0
c1ccc(-n2nnc3c(N4CCOCC4)ncnc32)cc1,79.0,-5.0,-4.8,74.0*[inhibitor],2.1,100.0,3.0,103.0

# Screening results (PubChem BioAssay)
